In brackets after ≈: the same amount, converted by molar mass.
Assays:
Assay type in all cases: functional
Clostridium perfringens = experiment: microbe, parasite or virus in culture
Staphylococcus aureus = experiment: In vitro antibacterial activity against aerobically grown Staphylococcus aureus (54B004)
Summary of the method: (§1)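 Agar dilution MICs. Aerobic strains were tested on brain heart infusion agar and incubated aerobically at 37 °C for 18–20 h.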

[1] = system: Bordetella bronchiseptica; experiment: In vitro antibacterial activity against aerobically grown Bordetella bronchiseptica (73A009)
Summary of the method: as §1

Escherichia coli [2] = experiment: Escherichia coli DNA cleavage endpoint value which is the minimum amount required (in micro g/mL) to induce detectable cleavage of supercoiled pBR322 substrate to linear form (gyrase); conditions: read-out: MIC
Summary of the method: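 DNA gyrase A and B subunits were purified from E. coli overproducers. About 2 units of holoenzyme were incubated with pBR322 in Tris-HCl pH 7.5 containing MgCl2, spermidine, DTT, 0.2 mM ATP, BSA and tRNA. Drug was added as 2-fold serial dilutions, and reactions ran for 60 min at 25 °C. Reactions were stopped with SDS and proteinase K, then run on agarose and stained with ethidium. The endpoint was the lowest concentration giving detectable linear DNA.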

Phocaeicola vulgatus = experiment: In vitro antibacterial activity against anaerobically grown Bacteroides vulgatus (78D029)
Summary of the method: (§2)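 Agar dilution MICs. Anaerobic strains were tested on tryptose agar with 5% bovine blood and incubated 48 h at 39 °C in an anaerobe chamber under N2/CO2/H2 (80:10:10).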

Escherichia coli [3] = experiment: In vitro antibacterial activity against aerobically grown Escherichia coli (51A538)
Summary of the method: as §1

[4] = In vitro evaluation for antibacterial activity against anaerobically grown Treponema hyodysenteriae (94A007); conditions: Brachyspira hyodysenteriae
[5] = In vitro antibacterial activity against Aerobically grown Pasteurella haemolytica (59B018); conditions: Mannheimia haemolytica
Summary of the method: as §1

Pasteurella multocida [6] = experiment: In vitro antibacterial activity against aerobically grown Pasteurella multocida (59A006)
Summary of the method: as §1

Trueperella pyogenes = experiment: In vitro antibacterial activity against anaerobically grown Actinomyces pyogenes (14D002)
Summary of the method: as §2

Salmonella enterica = experiment: In vitro antibacterial activity against aerobically grown Salmonella choleraesuis (58B015)
[7] = system: Actinobacillus pleuropneumoniae; experiment: In vitro antibacterial activity against anaerobically grown Actinobacillus pleuropneumoniae ([…])
Summary of the method: as §2

Escherichia coli [8] = experiment: In vivo protective dose was evaluated against Escherichia coli (51A266) in mouse(sc); conditions: read-out: PD50
Summary of the method: (§3)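 Female CF-1 mice (15 g), groups of 10, challenged ip with 0.5 mL bacterial suspension (P. multocida 59A006 or E. coli 51A266 at 3.0 × 10^8 cfu/mL; S. choleraesuis 58B010 at 8.5 × 10^2 cfu/mL). Drug given sc or po at 30 min, 4 h and 24 h after challenge; survival recorded at 96 h; PD50 by probit analysis.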

Pasteurella multocida [9] = experiment: In vivo protective dose was evaluated against Pasteurella multocida (59A006) in mouse(sc); conditions: read-out: PD50
Summary of the method: as §3

| Compound | MIC (Clostridium perfringens) [µg/mL] | MIC (Staphylococcus aureus) [µg/mL] | MIC [1] [µg/mL] | minimum concentration inducing gyrase-mediated DNA cleavage (Escherichia coli [2]) [µg/mL] | MIC (Phocaeicola vulgatus) [µg/mL] | MIC (Escherichia coli [3]) [µg/mL] | MIC [4] [µg/mL] | MIC [5] [µg/mL] | MIC (Pasteurella multocida [6]) [µg/mL] | MIC (Trueperella pyogenes) [µg/mL] | MIC (Salmonella enterica) [µg/mL] | MIC [7] [µg/mL] | ED50 (Escherichia coli [8]) [mg/kg] | ED50 (Pasteurella multocida [9]) [mg/kg] |
| --- | --- | --- | --- | --- | --- | --- | --- | --- | --- | --- | --- | --- | --- | --- |
| CCn1cc(C(=O)O)c(=O)c2cc(F)c(N3CCN4CCC3CC4)c(F)c21.Cl.O | 0.78 | 0.39 | 0.78 | 1.56 | 1.56 | 0.2 | 1.56 | 0.2 | 0.1 | > 3.13 | 0.2 | 0.05 |  |  |
| Cl.O.O=C(O)c1cn(C2CC2)c2cc(N3CCN4CCC3CC4)c(F)cc2c1=O | 0.05 | 0.05 | 0.39 | 0.39 | 0.39 | 0.02 | 0.39 | 0.01 | < 0.002 | 1.56 | 0.02 | 0.05 | 0.09 |  |
| Cl.O.O=C(O)c1cn(CCF)c2cc(N3CCN4CCC3CC4)c(F)cc2c1=O | 0.2 | 0.78 | 1.56 | 0.39 | > 3.13 | 0.2 | 1.56 | 0.02 | 0.05 | > 3.13 | 0.1 | 0.02 |  |  |
| Cl.O.O=C(O)c1cn(-c2ccc(F)cc2)c2cc(N3CCN4CCC3CC4)c(F)cc2c1=O | 0.1 | 0.2 | 1.56 | 0.78 | 0.78 | 0.2 | 0.78 | 0.1 | 0.02 | 3.13 | 0.2 | 0.05 |  |  |
| CN1C2CC[C@@H]1CCN(c1cc3c(cc1F)c(=O)c(C(=O)O)cn3C1CC1)C2 | 0.2 (≈ 0.519 µM) | 0.39 (≈ 1.01 µM) | > 1.56 | 3.12 | 3.13 (≈ 8.12 µM) | 0.39 (≈ 1.01 µM) | 1.56 (≈ 4.05 µM) | 0.2 (≈ 0.519 µM) | 0.05 (≈ 0.13 µM) | 3.13 (≈ 8.12 µM) | 0.39 (≈ 1.01 µM) | 0.2 (≈ 0.519 µM) |  | 0.43 |
| CN1C2CC[C@@H]1CCN(c1c(F)cc3c(=O)c(C(=O)O)cn(C4CC4)c3c1F)C2 | 0.39 (≈ 0.967 µM) | 0.2 (≈ 0.496 µM) | > 1.56 | 0.39 | 0.78 (≈ 1.93 µM) | 0.1 (≈ 0.248 µM) | > 3.13 | 0.1 (≈ 0.248 µM) | 0.02 (≈ 0.0496 µM) | 1.56 (≈ 3.87 µM) | 0.1 (≈ 0.248 µM) | 0.1 (≈ 0.248 µM) |  |  |
| CN1[C@@H]2CC[C@H]1CN(c1c(F)cc3c(=O)c(C(=O)O)cn(C4CC4)c3c1F)C2 | 0.78 (≈ 2 µM) | 0.39 (≈ 1 µM) | 3.13 (≈ 8.04 µM) | 0.78 | 25 (≈ 64.2 µM) | 0.2 (≈ 0.514 µM) | 0.78 (≈ 2 µM) | 0.1 (≈ 0.257 µM) | 0.1 (≈ 0.257 µM) | 1.56 (≈ 4.01 µM) | 0.39 (≈ 1 µM) | 0.39 (≈ 1 µM) |  |  |
| CCn1cc(C(=O)O)c(=O)c2cc(F)c(N3C[C@H]4CC[C@@H](C3)N4C)c(F)c21 | 1.56 (≈ 4.13 µM) | 0.39 (≈ 1.03 µM) | 12.5 (≈ 33.1 µM) | 3.12 | > 25 | 0.78 (≈ 2.07 µM) | 6.25 (≈ 16.6 µM) | 0.39 (≈ 1.03 µM) | 0.2 (≈ 0.53 µM) | 6.25 (≈ 16.6 µM) | 1.56 (≈ 4.13 µM) | 0.2 (≈ 0.53 µM) |  |  |

From ChEMBL document CHEMBL1126160, “Synthesis and structure-activity relationships of 7-diazabicycloalkylquinolones, including danofloxacin, a new quinolone antibacterial agent for veterinary medicine” (J Med Chem, 1992)
